TLR4-MyD88 BLA = inhibitors of human TLR4-MyD88 binding | 200,000 compounds, 0.18% hits | inhibition, % at 8.4 µM | AID 861 | HeLa CL3-4 TLR4/MyD88 BLA complementation, FRET ratio; in the data active = inhibition above about 25%
NOD2 RIPK2 PPI = NOD2-RIPK2 protein interaction inhibition; O43353; CHO BLA complementation NOD2-RIPK2, CCF4 ratio; inhibition, % at 4.98 µM; 360,000 compounds, 0.38% hits; in the data active = inhibition above about 21%
Target sequence (O43353 whole entry, looked up): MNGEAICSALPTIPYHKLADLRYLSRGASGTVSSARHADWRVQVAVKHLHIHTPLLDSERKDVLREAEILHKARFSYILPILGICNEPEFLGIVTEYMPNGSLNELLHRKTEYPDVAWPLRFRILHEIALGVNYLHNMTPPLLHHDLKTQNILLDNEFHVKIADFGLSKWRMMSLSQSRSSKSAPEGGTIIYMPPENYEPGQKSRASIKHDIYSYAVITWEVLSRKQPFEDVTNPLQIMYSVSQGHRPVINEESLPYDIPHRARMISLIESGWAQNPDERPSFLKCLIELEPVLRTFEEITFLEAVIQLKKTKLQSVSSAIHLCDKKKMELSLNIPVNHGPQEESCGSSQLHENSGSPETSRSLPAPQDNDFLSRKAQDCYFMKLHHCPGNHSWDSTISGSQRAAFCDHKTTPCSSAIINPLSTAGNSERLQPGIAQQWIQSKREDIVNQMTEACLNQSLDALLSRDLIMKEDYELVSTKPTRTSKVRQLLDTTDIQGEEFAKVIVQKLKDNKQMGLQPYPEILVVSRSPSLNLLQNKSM
TLR9-MyD88 block = blocks human TLR9 binding to MyD88; Q9NR96+Q99836; CHO BLA complementation TLR9-MyD88, CCF4 FRET ratio; inhibition, % at 4.98 µM; 340,000 compounds, 0.21% hits;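 active = inhibition above the mean over all tested compounds plus 3 SD, cut at about 21% in these data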
CHOP UPR activ = activators of apoptotic arm of unfolded protein response (CHOP); CHO-CHOP luciferase reporter, UPR activation, luminescence; percent of tunicamycin response over DMSO baseline; activation, % at 10 µM; 330,000 compounds, 0.34% hits;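 active = at 10 µM dose, activation of 40% or more, normalized to positive control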
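System: CHO CHOP reporter cells. Amount: 500 cells per well. Buffer or medium: F12 medium, 10% FBS. Compound dosing: one dose, 10 µM in 0.5% DMSO. Incubation: 6 h compound exposure at 37 °C after overnight seeding. Technique: Steady-Glo luciferase luminescence. Benchmarks: tunicamycin and DMSO controls.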
CHOP inhibitor = CHOP inhibition in unfolded protein response; inhibition, % at 10 µM; 220,000 compounds, 3.8% hits; CHO-K1 CHOP-promoter luciferase, tunicamycin-induced, 15-18 h;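 active = compounds that reduced the stress-induced luciferase reporter signal by more than about 70% of percent inhibition, limit read from the data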
UPR XBP1 act = adaptive UPR (XBP1) activation | CHO-XBP1 luciferase reporter, IRE1-XBP1 UPR activation, luminescence; percent of tunicamycin response, DMSO as zero | activation, % at 20 µM | 330,000 compounds, 0.33% hits;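 active = versus positive control, 20 µM dose yields 30% or more activation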
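Assay system: IRE1-XBP1 luciferase reporter CHO line. Input: 1000 cells/well. Buffer or medium: F12 with 10% serum. Doses: 20 µM, 1% DMSO. Times: overnight seeding at 37 °C, 6 h compound treatment at 37 °C. Technique: Steady-Glo luciferase glow luminescence, 10 min after reagent addition.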
Of the large screens only hits and unclear results are named; the others gave an inactive call. The full list was thinned out, with hits kept by preference.

CCCCCCN(C(=O)CCCCCN1C(=O)NC(c2ccc(-c3ccccc3)cc2)C(C(=O)OCc2ccccc2)=C1C)C(C)C(=O)NCCCC (stereo not given)	none (no result: NOD2 RIPK2 PPI, TLR9-MyD88 block)
NC(=O)c1cccc(S(=O)(=O)N2CCCCC2)c1	none
Nc1ccc2oc(-c3cccc4ccccc34)nc2c1	CHOP inhibitor 81
Nc1nc(SCc2nc3scc(-c4cccs4)c3c(=O)[nH]2)n[nH]1	CHOP inhibitor 78
O=C(Nc1cccc(OC(F)(F)F)c1)C1Cc2c(-c3ccco3)ccnc2O1 (stereo not given)	none (no result: TLR4-MyD88 BLA, TLR9-MyD88 block, CHOP UPR activ, CHOP inhibitor, UPR XBP1 act)
Cc1cccc(Nc2nc(-c3ccc(F)c(C)c3)cs2)n1	none (no result: TLR4-MyD88 BLA, CHOP inhibitor)
CC(=O)Nc1ccc(-c2csc(Nc3ccccn3)n2)cc1	none (no result: TLR4-MyD88 BLA)
Cn1nc(-c2ccc(Cl)cc2)c2cc(C(=O)N3CCN(c4ccccn4)CC3)sc21	CHOP inhibitor 90
CC1CCCC/C1=N\Nc1ccc(S(N)(=O)=O)cc1[N+](=O)[O-] (stereo not given)	none
CCc1nc2ccc(C(=O)NCCCn3ccnc3)cn2c1N(C)Cc1nccs1	none (no result: TLR4-MyD88 BLA, TLR9-MyD88 block, CHOP UPR activ, CHOP inhibitor, UPR XBP1 act)
O=C(COC(=O)c1ccc(CO)cc1)Nc1ccc(OC(F)F)cc1	none
COC(=O)CCCC1=CC2=CC(=O)C(C)(OC(=O)c3ccc(Cl)nc3)C(=O)C2=CO1 (stereo not given)	none (no result: TLR4-MyD88 BLA, NOD2 RIPK2 PPI, TLR9-MyD88 block, CHOP inhibitor)
CC(C)(C)C1(O)CC(C(F)(F)F)=NN1C(=O)CCCc1ccccc1 (stereo not given)	CHOP inhibitor 88
COc1ccc2[nH]c(C)c(CCN(Cc3cccs3)C(=S)Nc3ccccc3)c2c1	CHOP inhibitor 70
O=C(Nc1nnc([C@H]2C[C@H](O)[C@@H](CO)O2)s1)Nc1cccc2c1CCCC2	none (no result: TLR4-MyD88 BLA, TLR9-MyD88 block, CHOP UPR activ, CHOP inhibitor, UPR XBP1 act)
COc1ccc(Oc2cn[nH]c2-c2ccc(OCC(=O)NN)cc2O)cc1	none (no result: TLR4-MyD88 BLA, CHOP inhibitor)
O=C(CNc1ccccc1)N/N=C/c1cn(-c2ccccc2)nc1-c1ccccc1	CHOP inhibitor 95.9
CCOc1ccc(-c2cc(NC(=O)Cn3ncc4c3-c3ccccc3OC4)on2)cc1OCC	CHOP inhibitor 100
Cc1ccc(-c2nc3ccccc3s2)cc1NC(=S)NC(=O)c1ccccc1	none
Cc1ccc2nc(NC(=O)c3ccc4c(c3)OCO4)sc2c1	CHOP inhibitor 93.2
N#C/C(=C(/O)COC(=O)CSc1ccc(Cl)cc1)c1nc2ccccc2[nH]1	CHOP inhibitor 82
COc1ccc(/C=c2\sc3nc(-c4ccccc4)c(-c4ccccc4)n3c2=O)cc1OC	none
CCOC(=O)C1(CCc2ccccc2)CCN(C(=O)c2occc2C)CC1	none
COc1ccc(-c2nc(CSCC(=O)N3CCc4ccccc4C3)c(C)o2)cc1OC	none
N#C/C(=C(/O)c1ccc([N+](=O)[O-])o1)c1nc2ccccc2[nH]1	none (no result: TLR4-MyD88 BLA)
CN(c1ccc([N+](=O)[O-])cc1C(=O)Nc1ccccc1)C1CCCCC1	none
O=C1c2ccccc2C(=O)C2OC12 (stereo not given)	CHOP UPR activ 66 (no result: TLR4-MyD88 BLA, NOD2 RIPK2 PPI, TLR9-MyD88 block, CHOP inhibitor)
C[C@@H]1Cn2cnc(C(=O)N[C@@H](C)c3ccccc3)c2C(=O)N1	none (no result: TLR4-MyD88 BLA, CHOP UPR activ, CHOP inhibitor, UPR XBP1 act)
CN(Cc1nc2ccccc2c(=O)[nH]1)C(=O)c1cccc(S(=O)(=O)N2CCc3ccccc32)c1	none (no result: TLR4-MyD88 BLA, CHOP inhibitor)
Cc1cccc(C)c1-n1nnnc1C(c1ccccc1)N1CCN(C/C=C/c2ccccc2)CC1 (stereo not given)	none (no result: TLR4-MyD88 BLA, TLR9-MyD88 block, CHOP UPR activ, CHOP inhibitor, UPR XBP1 act)
CCOC(=O)CN(C(=O)c1ccccc1)c1ccccc1C	none
Cc1ccc(S(=O)(=O)CC(=O)Nc2nc(-c3ccccc3)cs2)cc1	CHOP inhibitor 90
O=C(CCSc1ccccc1)NC1CCCCCC1	none
CC(C)(C)C(=O)C(Cl)C(=O)Nc1ccccc1 (stereo not given)	CHOP inhibitor 80, UPR XBP1 act 54 (no result: TLR4-MyD88 BLA)
CCNc1ccc(S(=O)(=O)N2CCOCC2)cc1NCC(=O)Nc1cccc(Br)c1	none (no result: TLR4-MyD88 BLA, CHOP UPR activ, CHOP inhibitor, UPR XBP1 act)
CCC(C)(C)C1CCC(=NNS(=O)(=O)c2ccc(C)c([N+](=O)[O-])c2)CC1 (stereo not given)	CHOP inhibitor 70.4
Cc1ccc(C)c(N2CCN(C(=O)c3ccc(NS(=O)(=O)c4c(C)noc4C)cc3)CC2)c1	CHOP inhibitor 71.8
CCn1ncc(Br)c1C(=O)N(C)C12CC3CC(CC(C3)C1)C2	CHOP inhibitor 87
O=C(Cc1cccc2ccccc12)N/N=C/c1ccc(F)cc1	CHOP inhibitor 74
CC1(C)CC(=O)C=C(NCc2ccccc2)C1	none
Cc1cc(C)c(S(=O)(=O)c2ccccc2C)c(OCC(C)(C)C)n1	CHOP inhibitor 75
CCCCCCOC(=O)C(C#N)c1nc2ccccc2nc1N1CCOCC1 (stereo not given)	CHOP inhibitor 94
CCOc1ccc(NS(=O)(=O)c2ccc(NS(=O)(=O)c3ccc(SC)cc3)cc2)cc1	CHOP inhibitor 95
Cc1cc(-c2csc(NCc3ccccc3)n2)c(C)n1C	none (no result: CHOP UPR activ, UPR XBP1 act)
CN1CCN(C(=O)C2Cc3c(-c4cccc(F)c4)ccnc3O2)CC1 (stereo not given)	none (no result: TLR4-MyD88 BLA, TLR9-MyD88 block, CHOP UPR activ, CHOP inhibitor, UPR XBP1 act)
Cc1cc(F)ccc1C(O)c1ncc(-c2ccc(Oc3ccccc3)cc2)[nH]1 (stereo not given)	none (no result: TLR4-MyD88 BLA, TLR9-MyD88 block, CHOP UPR activ, CHOP inhibitor, UPR XBP1 act)
O=C(NCc1cccnc1)c1csc([C@@H]2C[C@H](O)[C@@H](CO)O2)n1	none (no result: TLR4-MyD88 BLA, TLR9-MyD88 block, CHOP UPR activ, CHOP inhibitor, UPR XBP1 act)
COc1ccc(N=Cc2nc(-c3ccccc3)oc2OC(C)=O)cc1	none (no result: TLR4-MyD88 BLA)
